# Measurements from different studies.
# Each line is one published result; the experiments were not run side by side.
# Target: TGF-beta receptor type-1 (TGFBR1, Homo sapiens, UniProt P36897)
# One construct used (P36897 34-503): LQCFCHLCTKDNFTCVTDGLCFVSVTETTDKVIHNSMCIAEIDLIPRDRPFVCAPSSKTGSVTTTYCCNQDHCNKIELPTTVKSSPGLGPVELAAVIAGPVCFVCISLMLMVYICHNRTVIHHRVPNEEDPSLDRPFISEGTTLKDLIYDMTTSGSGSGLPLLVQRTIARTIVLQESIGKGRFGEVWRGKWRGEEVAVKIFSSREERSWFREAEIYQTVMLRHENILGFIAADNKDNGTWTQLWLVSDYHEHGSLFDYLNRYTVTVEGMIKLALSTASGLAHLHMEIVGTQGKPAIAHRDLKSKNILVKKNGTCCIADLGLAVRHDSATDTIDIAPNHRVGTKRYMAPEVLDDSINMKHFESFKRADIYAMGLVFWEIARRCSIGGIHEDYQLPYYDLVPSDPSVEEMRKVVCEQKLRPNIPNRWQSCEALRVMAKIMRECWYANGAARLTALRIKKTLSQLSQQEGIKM
SMILES,test,setting,remaining binding [%]
CN(C)c1nccc(-c2cnn3ncccc23)n1,binding,1 µM,100
CCN1CCN(Cc2ccc(C(=O)Nc3ccc(C)c(Oc4ccc5c(c4)CC(=O)N5)c3)cc2C(F)(F)F)CC1,"binding, competition with immobilised ligand",1 µM,100
N#Cc1ccccc1CSc1nnc2c(n1)[nH]c1ccccc12,"binding, competition with immobilised ligand",10 µM,100
CC(=O)Nc1c(C(C)=O)c(=O)n(C)c2nc(-c3ccc(Cl)cc3Cl)c(-c3ccc(Cl)cc3)cc12,"cell-free assay, competition with immobilised ligand",1 µM,82
CN(CCCC(F)(F)F)c1nccc(-c2cnn3ncccc23)n1,binding,1 µM,100
C=CC(=O)N1CCC(C(=O)NCC(=O)N2CCN(c3nc(-c4cnc(N)nc4C(F)F)nc(N4CCOCC4)n3)CC2)CC1,"binding, competition with immobilised ligand",1 µM,100
O=C(c1ccc(Nc2ncc(Cl)c(-c3ccc(Cl)s3)n2)cc1)N1CCC(N2CCCC2)CC1,"binding, competition with immobilised ligand",1 µM,55
C[C@H](c1ccc(F)cc1)N(Cc1cccc(C(=O)O)c1)C(=O)c1cnc2ccccc2c1,"cell-free assay, competition with immobilised ligand",1 µM,96
O=C(c1ccc(Nc2nccc(-c3cc4ccccc4s3)n2)cc1)N1CCC(N2CCCC2)CC1,"binding, competition with immobilised ligand",1 µM,91
C[C@@H]1CN(c2ccc3ncc(-c4ccc5[nH]nc(C6CC6)c5c4)n3n2)C[C@H](C)O1,"binding, competition with immobilised ligand",0.5 µM,100
COc1cnc(Nc2cccc(S(N)(=O)=O)c2)nc1N1CCN(c2ccccc2)CC1,"binding, competition with immobilised ligand",1 µM,100
C[C@H]1CCN(c2nccc(-c3cnn4ncccc34)n2)C1,binding,1 µM,76
COCCOc1nc(-c2ccc(Cl)nc2)nc2c1CN(C(=O)c1ncn3ccccc13)CC2,"cell-free assay, competition with immobilised ligand",0.1 µM,100
C[C@@H](c1ccc(-n2cnc3c(N)ncnc32)cc1)N1CCc2nn(C)c(Cc3ccccc3)c2C1=O,"binding, competition with immobilised ligand",0.1 µM,82
O=C(NCC1CCOCC1)c1n[nH]cc1NC(=O)c1c(F)cccc1F,"binding, competition with immobilised ligand",1 µM,96
CN(C)c1ncc(F)c(-c2cnn3ncccc23)n1,binding,1 µM,86
Cc1nc(C2CCN(C(=O)c3ccc(OC(F)(F)F)cc3N)CC2)c2ncc(N3CCN(C)CC3)cc2n1,"cell-free assay, competition with immobilised ligand",1 µM,80
CN(C)c1nccc(-c2cnc3ncccn23)n1,binding,1 µM,82
COc1ncc2cc3ccccc3nc2c1C#N,"cell-free assay, competition with immobilised ligand",5 µM,92
O=C(N[C@H]1CCCCC/C=C\C2C[C@@]2(C(=O)O)NC(=O)[C@@H]2C[C@@H](Oc3ccncc3)CN2C1=O)OC1CCCC1 (stereo partly shown),"cell-free assay, competition with immobilised ligand",1 µM,100
O=C(NCCCN1CCOCC1)c1ccc(Nc2nccc(-c3cc4ccccc4s3)n2)cc1,"binding, competition with immobilised ligand",1 µM,58
FC(F)(F)c1ccc2c(c1)nc(-c1cccnc1)n2C1CC1,"cell-free assay, competition with immobilised ligand",1 µM,78
N[C@@H]1CCN(c2nccc(-c3cnn4ncccc34)n2)C1,binding,1 µM,92
O=C(Nc1cccnn1)N1CCC(=Cc2cccc(Oc3ccc(C(F)(F)F)cn3)c2)CC1,"cell-free assay, competition with immobilised ligand",1 µM,61
F[C@@H]1CCN(c2nccc(-c3cnn4ncccc34)n2)C1,binding,1 µM,100
